Experimental data taken from ChEMBL document CHEMBL1139169, “Design, synthesis, and antiviral properties of 4'-substituted ribonucleosides as inhibitors of hepatitis C virus replication: the discovery of R1479” (Bioorg Med Chem Lett, 2007).

Columns and labels:
[1] = Cytotoxicity against human 2209-23 cells at 20 uM; assay type: cell-based; settings: 2209-23, 20 µM
Hepatitis C virus [2] = assay: Antiviral activity against HCV 1b replicon in human 2209-23 cells assessed as inhibition of viral replication at 20 uM; assay type: functional, Hepacivirus hominis; settings: genotype 1b
In short: (§1)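 Huh-7 replicon cell line 2209-23. Compounds were tested at a single fixed concentration and scored as percent inhibition of replicon replication, or titrated to give the IC50, the concentration producing a 50% reduction in replicon replication.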

[3] = Cytostatic activity against human 2209-23 cells; assay type: ADME, cell-based; settings: read-out: CT50 (the source's name)
In short: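 Replicon cells were tested for proliferation by measuring incorporation of tritiated thymidine into cellular DNA with a scintillation proximity assay (SPA). CT50 was taken as the cytostatic concentration.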

[4] = Cytotoxicity against human 2209-23 cells; assay type: cell-based
Hepatitis C virus [5] = assay: Inhibition of HCV 1b BK NS5B570 RNA polymerase; set-up: species or system Hepatitis C virus subtype 1b
In short: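 NS5B570-BK polymerase activity was read as incorporation of radiolabeled nucleoside monophosphate into acid-insoluble RNA products, with HCV cIRES RNA as template.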

Hepatitis C virus [6] = assay: Antiviral activity against HCV 1b replicon in human 2209-23 cells; assay type: functional, organism-based, Hepacivirus hominis; settings: genotype 1b; in short: as §1
Hepatitis C virus [7] = assay: Antiviral activity against HCV 1b replicon in human 2209-23 cells assessed as inhibition of viral replication at 100 uM; assay type: functional, Hepacivirus hominis; settings: genotype 1b
[8] = Cytotoxicity against human 2209-23 cells at 100 uM; assay type: cell-based; settings: 2209-23, 100 µM

Row | Compound | Activity [1] [%] | inhibition at 20 µM (Hepatitis C virus [2]) [%] | also measured
1 | [N-]=[N+]=N[C@]1(CO)O[C@@H](n2ccc(N)nc2=O)[C@H](O)[C@@H]1O [4'-AZIDOCYTIDINE] | 13 | 97 | GI50 [3]: > 100 µM; CC50 [4]: > 2000 µM; IC50 (Hepatitis C virus [5]): 0.29 µM; IC50 (Hepatitis C virus [6]): 1.28 µM
2 | C[C@@]1(O)[C@H](O)[C@@H](CO)O[C@H]1n1ccc(N)nc1=O |  |  | GI50 [3]: > 100 µM; CC50 [4]: > 33 µM; IC50 (Hepatitis C virus [6]): 1.23 µM
3 | C=CC[C@]1(CO)O[C@@H](n2ccc(N)nc2=O)[C@H](O)[C@@H]1O | 0 | 0 | 
4 | Nc1ccn([C@@H]2O[C@H](CO)[C@@H](O)[C@H]2F)c(=O)n1 |  |  | GI50 [3]: 0.8 µM; CC50 [4]: > 100 µM; IC50 (Hepatitis C virus [6]): 0.58 µM
5 | C#C[C@]1(CO)O[C@@H](n2ccc(=O)[nH]c2=O)[C@H](O)[C@@H]1O | 0 | 0 | 
6 | CC#C[C@]1(CO)O[C@@H](n2ccc(N)nc2=O)[C@H](O)[C@@H]1O | 0 | 11 | 
7 | O=c1ccn([C@@H]2OC(CO)(CO)[C@@H](O)[C@H]2O)c(=O)[nH]1 | 0 | 1 | 
8 | Nc1ccn([C@@H]2OC(CO)(CO)[C@@H](O)[C@H]2O)c(=O)n1 | 2 | 13 | 
9 | C=C[C@]1(CO)O[C@@H](n2ccc(=O)[nH]c2=O)[C@H](O)[C@@H]1O | 0 |  | inhibition at 100 µM (Hepatitis C virus [7]): 50%
10 | CCO[C@]1(CO)O[C@@H](n2ccc(N)nc2=O)[C@H](O)[C@@H]1O | 0 | 11 | 
11 | [N-]=[N+]=N[C@]1(CO)O[C@@H](n2ccc(=O)[nH]c2=O)[C@H](O)[C@@H]1O | 17 | 13 | IC50 (Hepatitis C virus [5]): 0.3 µM
12 | C#C[C@]1(CO)O[C@@H](n2ccc(N)nc2=O)[C@H](O)[C@@H]1O | 0 | 3 | IC50 (Hepatitis C virus [5]): 2.7 µM
13 | N#C[C@]1(CO)O[C@@H](n2ccc(=O)[nH]c2=O)[C@H](O)[C@@H]1O | 0 | 0 | 
14 | C=C[C@]1(CO)O[C@@H](n2ccc(N)nc2=O)[C@H](O)[C@@H]1O | 0 |  | inhibition at 100 µM (Hepatitis C virus [7]): 53%
15 | C=CC[C@]1(CO)O[C@@H](n2ccc(=O)[nH]c2=O)[C@H](O)[C@@H]1O |  |  | CC50 [4]: 39 µM; IC50 (Hepatitis C virus [6]): 22 µM
16 | CC#C[C@]1(CO)O[C@@H](n2ccc(=O)[nH]c2=O)[C@H](O)[C@@H]1O |  |  | inhibition at 100 µM (Hepatitis C virus [7]): 76%; Activity [8]: 19%
17 | N#C[C@]1(CO)O[C@@H](n2ccc(N)nc2=O)[C@H](O)[C@@H]1O | 100 | 99 | 
18 | CC[C@]1(CO)O[C@@H](n2ccc(N)nc2=O)[C@H](O)[C@@H]1O |  |  | inhibition at 100 µM (Hepatitis C virus [7]): 20%; Activity [8]: 20%
